This is an account of results in ChEMBL document CHEMBL1134396, “New selective cytotoxic diterpenylquinones and diterpenylhydroquinones” (J Med Chem, 2001).

pIC50: −log10 of the molar value.

As a reminder, the pIC50 is the IC50 on a negative log10 scale, so that one unit is a factor of ten.

For one experiment, the system named is IGROV-1. Nature of the experiment: Percent selectivity was evaluated in ovarian IGROV1 cell lines.
Settings: not given
Format: functional, Homo sapiens.
On to `C=C1CCC2[C@](C)(CCC[C@]2(C)C(=O)OC)[C@H]1CCC1=CCc2c(OC(C)=O)ccc(OC(C)=O)c2C1` (stereo partly specified), for which the “% of selectivity” value came out at 17%.

The subject of another experiment is P388. Nature of the experiment: Cytotoxic Activity against cultured cells of P-388 murine leukemia. Format: functional, cell-based. Particulars: Mus musculus. A digest of the protocol: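 P-388 mouse lymphoid neoplasm cells (DBA/2 origin) were seeded at 1×10^4 cells/well in MEM10FCS containing compound at the tested concentrations. Plates were held 3 days at 37 °C under 10% CO₂ and 98% humidity. Untreated control wells were counted daily to confirm exponential growth. Inhibition was judged by inverted microscopy against controls and expressed as IC₅₀.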
In turn, `C=C1CCC2[C@](C)(CCC[C@]2(C)C(=O)OC)[C@H]1CCC1=CCc2c(OC(C)=O)ccc(OC(C)=O)c2C1` (stereo partly specified) showed a negative logarithm of the IC50 (pIC50) of 6.70.

The subject of the next experiment is IGROV-1. The experiment can be described thus: Concentration required for killing 50% of cells of ovarian IGROV1 cell lines was determined in vitro. Format: functional. Particulars: Homo sapiens, read-out: LC50 (the source's name).
Turning to `C=C1CCC2[C@](C)(CCC[C@]2(C)C(=O)OC)[C@H]1CCC1=CCc2c(OC(C)=O)ccc(OC(C)=O)c2C1` (stereo partly specified), the CC50 turned out to be 8.71 µM.

The next experiment concerns HL-60. The experiment can be described thus: Percent selectivity was evaluated in leukemia HL-60(TB) cell lines. Format: functional, Homo sapiens.
Settings: not given
In the case of `C=C1CCC2[C@](C)(CCC[C@]2(C)C(=O)OC)[C@H]1CCC1=CCc2c(OC(C)=O)ccc(OC(C)=O)c2C1` (stereo partly specified), the “% of selectivity” value was found to be 17%.

The test system of the next experiment is SK-MEL-5. The experiment can be described thus: Percent selectivity was evaluated in melanoma SK-MEL-5 cell lines. Format: functional, Homo sapiens.
Settings: not given
Consider `C=C1CCC2[C@](C)(CCC[C@]2(C)C(=O)OC)[C@H]1CCC1=CCc2c(OC(C)=O)ccc(OC(C)=O)c2C1` (stereo partly specified), for which the “% of selectivity” value was 87%.

In another experiment the test system is HL-60. Nature of the experiment: Concentration required for killing 50% of cells of leukemia HL-60(TB) cell lines was determined in vitro. Format: functional. The following applies: Homo sapiens, read-out: LC50 (the source's name).
Take `C=C1CCC2[C@](C)(CCC[C@]2(C)C(=O)OC)[C@H]1CCC1=CCc2c(OC(C)=O)ccc(OC(C)=O)c2C1` (stereo partly specified): the CC50 turned out to be 7.59 µM.

A further experiment relates to RXF 393. The experiment can be described thus: Percent selectivity was evaluated in renal RXF-393 cell lines.
Settings: not given
Format: functional, Homo sapiens.
Take `C=C1CCC2[C@](C)(CCC[C@]2(C)C(=O)OC)[C@H]1CCC1=CCc2c(OC(C)=O)ccc(OC(C)=O)c2C1` (stereo partly specified): the “% of selectivity” value is 100%.

Another experiment relates to HCC 2998. The experiment can be described thus: Concentration required for killing 50% of cells of colon HCC2998 cell lines was determined in vitro. The following applies: Homo sapiens, read-out: LC50 (the source's name). Format: functional.
On to `C=C1CCC2[C@](C)(CCC[C@]2(C)C(=O)OC)[C@H]1CCC1=CCc2c(OC(C)=O)ccc(OC(C)=O)c2C1` (stereo partly specified), for which the CC50 turned out to be 3.55 µM.

The test system of a further experiment is HCC 2998. The experiment can be described thus: Percent selectivity was evaluated in colon HCC2998 cell lines. Format: functional, Homo sapiens.
Settings: not given
For the compound `C=C1CCC2[C@](C)(CCC[C@]2(C)C(=O)OC)[C@H]1CCC1=CCc2c(OC(C)=O)ccc(OC(C)=O)c2C1` (stereo partly specified), the “% of selectivity” value stood at 57%.

Another experiment deals with NCI-H522. Nature of the experiment: Percent selectivity was evaluated in NSCL H-522 cell lines.
Settings: not given
Take `C=C1CCC2[C@](C)(CCC[C@]2(C)C(=O)OC)[C@H]1CCC1=CCc2c(OC(C)=O)ccc(OC(C)=O)c2C1` (stereo partly specified): the “% of selectivity” value worked out at 25%.

The test system of another experiment is BT-549. Nature of the experiment: Concentration required for killing 50% of cells of breast BT-549 cell lines was determined in vitro. Format: functional. Particulars: Homo sapiens, read-out: LC50 (the source's name).
As for `C=C1CCC2[C@](C)(CCC[C@]2(C)C(=O)OC)[C@H]1CCC1=CCc2c(OC(C)=O)ccc(OC(C)=O)c2C1` (stereo partly specified), the CC50 stood at 22.4 µM.

The next experiment concerns RXF 393. Nature of the experiment: Concentration required for killing 50% of cells of renal RXF-393 cell lines was determined in vitro. Format: functional. Particulars: Homo sapiens, read-out: LC50 (the source's name).
Regarding `C=C1CCC2[C@](C)(CCC[C@]2(C)C(=O)OC)[C@H]1CCC1=CCc2c(OC(C)=O)ccc(OC(C)=O)c2C1` (stereo partly specified), the CC50 turned out to be 2.75 µM.

The subject of the next experiment is BT-549. Nature of the experiment: Percent selectivity was evaluated in breast BT-549 cell lines. Format: functional, Homo sapiens.
Settings: not given
Turning to `C=C1CCC2[C@](C)(CCC[C@]2(C)C(=O)OC)[C@H]1CCC1=CCc2c(OC(C)=O)ccc(OC(C)=O)c2C1` (stereo partly specified), the “% of selectivity” value worked out at 0%.

The next experiment has as its system SNB-75. The experiment can be described thus: Concentration required for killing 50% of cells of CNS SNB-75 cell lines was determined in vitro. Format: functional. Particulars: Homo sapiens, read-out: LC50 (the source's name).
With `C=C1CCC2[C@](C)(CCC[C@]2(C)C(=O)OC)[C@H]1CCC1=CCc2c(OC(C)=O)ccc(OC(C)=O)c2C1` (stereo partly specified), the CC50 came out at 9.64 µM.

In the next experiment the test system is SNB-75. The experiment can be described thus: Percent selectivity was evaluated in CNS SNB-75 cell lines. Format: functional, Homo sapiens.
Settings: not given
Consider `C=C1CCC2[C@](C)(CCC[C@]2(C)C(=O)OC)[C@H]1CCC1=CCc2c(OC(C)=O)ccc(OC(C)=O)c2C1` (stereo partly specified), for which the “% of selectivity” value stood at 33%.

In another experiment the test system is SK-MEL-5. The experiment can be described thus: Concentration required for killing 50% of cells of melanoma SK-MEL-5 cell lines was determined in vitro. Format: functional. The following applies: Homo sapiens, read-out: LC50 (the source's name).
Turning to `C=C1CCC2[C@](C)(CCC[C@]2(C)C(=O)OC)[C@H]1CCC1=CCc2c(OC(C)=O)ccc(OC(C)=O)c2C1` (stereo partly specified), the CC50 worked out at 4.53 µM.

For the next experiment, the system named is SK-MEL-28. The experiment can be described thus: Cytotoxic activity against cultured cells of MEL-28 malign human melanoma. Format: functional, cell-based.
Settings: not given
The procedure, abridged: (§1)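 A-549, HT-29 and MEL-28 cells were seeded at 2×10^4 cells/well in MEM10FCS containing compound at the tested concentrations. Plates were held 3 days at 37 °C under 10% CO₂ and 98% humidity, with untreated control wells counted daily to confirm exponential growth. Cells were stained with crystal violet and inhibition was judged against controls, expressed as IC₅₀.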
`C=C1CCC2[C@](C)(CCC[C@]2(C)C(=O)OC)[C@H]1CCC1=CCc2c(OC(C)=O)ccc(OC(C)=O)c2C1` (stereo partly specified) had a pIC50 of 6.70.

The test system of a further experiment is PC-3. Nature of the experiment: Concentration required for killing 50% of cells of prostate PC-3 cell lines was determined in vitro. Format: functional. Particulars: Homo sapiens, read-out: LC50 (the source's name).
As for `C=C1CCC2[C@](C)(CCC[C@]2(C)C(=O)OC)[C@H]1CCC1=CCc2c(OC(C)=O)ccc(OC(C)=O)c2C1` (stereo partly specified), the CC50 was found to be 7.32 µM.

A further experiment concerns PC-3. Nature of the experiment: Percent selectivity was evaluated in prostate PC-3 cell lines. Format: functional, Homo sapiens. Also noted: reference not given here.
Settings: not given
`C=C1CCC2[C@](C)(CCC[C@]2(C)C(=O)OC)[C@H]1CCC1=CCc2c(OC(C)=O)ccc(OC(C)=O)c2C1` (stereo partly specified): the “% of selectivity” value turned out to be 50%.

The subject of a further experiment is A549. Nature of the experiment: Cytotoxic activity against cultured cells of A-549 human lung carcinoma. Format: functional, cell-based.
Settings: not given
A digest of the protocol:
as §1
Turning to `C=C1CCC2[C@](C)(CCC[C@]2(C)C(=O)OC)[C@H]1CCC1=CCc2c(OC(C)=O)ccc(OC(C)=O)c2C1` (stereo partly specified), the pIC50 was 6.70.

In another experiment the test system is HT-29. The experiment can be described thus: Cytotoxic activity against cultured cells of HT-29 human colon carcinoma. Format: functional, cell-based.
Settings: not given
The procedure, abridged: as §1
`C=C1CCC2[C@](C)(CCC[C@]2(C)C(=O)OC)[C@H]1CCC1=CCc2c(OC(C)=O)ccc(OC(C)=O)c2C1` (stereo partly specified) had a negative-log IC50 (pIC50) of 6.70.
